Experimental findings from ChEMBL document CHEMBL4257524, “Design and synthesis of conformationally constraint Dyrk1A inhibitors by creating an intramolecular H-bond involving a benzothiazole core” (Medchemcomm, 2018) are described below.

pIC50: −log10 of the molar value. Bounds are passed on as bounds.

Data set [1] addresses T1, Dual specificity tyrosine-phosphorylation-regulated kinase 1B (Homo sapiens, UniProt Q9Y463). Kind of data set: Inhibition of full length recombinant human GST-tagged Dyrk1B expressed in baculovirus expression system at 0.5 uM using KKISGRLSPIMTEQ-NH2 peptide as substrate in presence of [gamma-32P]-ATP relative to control. The procedure, abridged:
(§1)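 Dyrk1B kinase assay with ATP at 15 μM. Single-point % inhibition measured at 0.5 μM, and IC50 determined. Values are means of at least two independent experiments, each run in duplicate, with standard deviation <10%.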
Target sequence in this assay (Q9Y463 whole entry, looked up): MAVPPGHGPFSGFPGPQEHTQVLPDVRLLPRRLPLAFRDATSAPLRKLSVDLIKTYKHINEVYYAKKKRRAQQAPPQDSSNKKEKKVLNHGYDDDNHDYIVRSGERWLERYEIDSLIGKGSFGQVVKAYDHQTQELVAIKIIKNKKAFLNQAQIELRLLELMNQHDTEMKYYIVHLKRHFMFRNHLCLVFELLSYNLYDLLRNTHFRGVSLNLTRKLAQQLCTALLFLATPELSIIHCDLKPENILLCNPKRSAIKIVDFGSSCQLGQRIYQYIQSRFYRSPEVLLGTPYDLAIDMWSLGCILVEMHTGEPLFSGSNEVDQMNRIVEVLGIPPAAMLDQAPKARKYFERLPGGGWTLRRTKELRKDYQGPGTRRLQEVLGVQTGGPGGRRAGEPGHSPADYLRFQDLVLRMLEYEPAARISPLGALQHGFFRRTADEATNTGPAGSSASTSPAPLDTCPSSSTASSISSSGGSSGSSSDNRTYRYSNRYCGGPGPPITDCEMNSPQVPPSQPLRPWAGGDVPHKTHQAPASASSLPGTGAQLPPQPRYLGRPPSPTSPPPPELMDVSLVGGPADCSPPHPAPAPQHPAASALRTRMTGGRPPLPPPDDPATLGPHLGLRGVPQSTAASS

Data set [2] has as its target T1, Dual specificity tyrosine-phosphorylation-regulated kinase 1B. Nature of the data set: Inhibition of full length recombinant human GST-tagged Dyrk1B expressed in baculovirus expression system using KKISGRLSPIMTEQ-NH2 peptide as substrate in presence of [gamma-32P]-ATP. The method in brief: as §1
Target sequence in this assay (Q9Y463 whole entry): as the sequence (Q9Y463 whole entry, looked up) above
A short description of data set [3]: Half life in human liver S9 fraction assessed as CYP450-mediated compound degradation at 0.3 uM after 15 to 60 mins by LC-MS/MS analysis. In kind it is ADME, subcellular. The method in brief: (§2)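 Pooled human liver S9 fraction incubated with compound at 37 °C. Samples taken at 0, 15, 30 and 60 min, and parent compound quantified by MS. Half-life and parent compound remaining derived from these measurements.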

Data set [4] addresses T2, Dual specificity tyrosine-phosphorylation-regulated kinase 1A (Homo sapiens, UniProt Q13627). Kind of data set: Inhibition of recombinant human N-terminal His6-tagged Dyrk1A catalytic domain expressed in Escherichia coli BL21 (DE3) using KKISGRLSPIMTEQ-NH2 peptide as substrate in presence of [gamma-32P]-ATP.
For data set [5], the target named is Casein kinase I isoform delta (Homo sapiens) (UniProt P48730). Nature of the data set: Inhibition of full length recombinant human GST-tagged CK1delta expressed in baculovirus expression system at 5 uM relative to control. The procedure, abridged:
(§3)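 Kinase panel run at a single 5 μM inhibitor concentration with ATP at 100 μM. Activity expressed as % inhibition. Values are means of at least two duplicates.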

Data set [6] addresses T3, Dual specificity protein kinase CLK1 (Homo sapiens, UniProt P49759). Kind of data set: Inhibition of recombinant GST-tagged human CLK1 expressed in Escherichia coli using RSRSRSRSR peptide as substrate in presence of [gamma-32P]-ATP. The procedure, abridged: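 CLK1 IC50 determined in kinase assay with ATP at 15 μM.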
Target sequence in this assay (P49759 whole entry): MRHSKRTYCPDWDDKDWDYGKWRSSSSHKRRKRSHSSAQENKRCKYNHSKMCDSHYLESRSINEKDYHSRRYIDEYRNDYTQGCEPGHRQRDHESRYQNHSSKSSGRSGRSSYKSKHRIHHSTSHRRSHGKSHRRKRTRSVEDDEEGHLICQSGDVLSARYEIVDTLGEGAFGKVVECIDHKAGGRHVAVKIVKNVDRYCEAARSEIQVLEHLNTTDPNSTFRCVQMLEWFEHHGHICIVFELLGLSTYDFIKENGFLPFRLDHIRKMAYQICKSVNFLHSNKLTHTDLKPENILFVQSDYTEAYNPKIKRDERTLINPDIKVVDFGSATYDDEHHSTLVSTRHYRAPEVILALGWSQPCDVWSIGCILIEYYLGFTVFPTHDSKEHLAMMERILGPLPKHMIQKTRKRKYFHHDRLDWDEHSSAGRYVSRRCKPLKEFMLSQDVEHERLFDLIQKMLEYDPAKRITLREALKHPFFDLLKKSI
Data set [7] concerns the target T3, Dual specificity protein kinase CLK1. Kind of data set: Inhibition of recombinant GST-tagged human CLK1 expressed in Escherichia coli at 5 uM using RSRSRSRSR peptide as substrate in presence of [gamma-32P]-ATP.
Target sequence in this assay (P49759 whole entry, looked up): as the sequence (P49759 whole entry) above
The target in data set [8] is T2, Dual specificity tyrosine-phosphorylation-regulated kinase 1A. Nature of the data set: Inhibition of recombinant human N-terminal His6-tagged Dyrk1A catalytic domain expressed in Escherichia coli BL21 (DE3) at 5 uM using KKISGRLSPIMTEQ-NH2 peptide as substrate in presence of [gamma-32P]-ATP relative to control. The method in brief: as §3
Data set [9] has as its target Myosin light chain kinase, smooth muscle (Homo sapiens) (UniProt Q15746). Kind of data set: Inhibition of full length recombinant human GST-tagged MLCK expressed in baculovirus expression system at 5 uM relative to control. The method in brief:
as §3

Data set [10] concerns the target T4, Serine/threonine-protein kinase 17A (Homo sapiens) (UniProt Q9UEE5).
T4 sequence (whole entry): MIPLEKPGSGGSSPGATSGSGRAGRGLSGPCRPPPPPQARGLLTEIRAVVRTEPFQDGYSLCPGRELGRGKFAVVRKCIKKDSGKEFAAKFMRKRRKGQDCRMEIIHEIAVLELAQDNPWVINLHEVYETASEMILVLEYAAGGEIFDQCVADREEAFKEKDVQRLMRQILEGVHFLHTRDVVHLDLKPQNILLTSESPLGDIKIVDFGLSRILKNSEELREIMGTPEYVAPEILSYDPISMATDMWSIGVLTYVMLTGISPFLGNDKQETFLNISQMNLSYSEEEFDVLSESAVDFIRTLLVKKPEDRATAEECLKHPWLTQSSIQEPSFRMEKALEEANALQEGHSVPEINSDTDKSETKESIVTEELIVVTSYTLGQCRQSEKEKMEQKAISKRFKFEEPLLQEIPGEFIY
Kind of data set: Inhibition of full length recombinant human GST-tagged STK17A expressed in baculovirus expression system at 5 uM relative to control. The method in brief: as §3

The species entered for data set [11] is Homo sapiens. Nature of the data set: Selectivity ratio of IC50 for full length recombinant human GST-tagged Dyrk1B to IC50 for recombinant human N-terminal His6-tagged Dyrk1A catalytic domain. The procedure, abridged:
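Ratio of Dyrk1B IC50 to Dyrk1A IC50. Both IC50s determined with ATP at 15 μM, from means of at least two independent duplicate experiments.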

Data set [12] can be described thus: Drug metabolism in human liver S9 fraction assessed as CYP450-mediated metabolite formation by measuring parent compound remaining at 0.3 uM after 60 mins by LC-MS/MS analysis. The class given is ADME, subcellular. Particulars: s9, 1 h. The method in brief: as §2
For data set [13], the species on record is Homo sapiens. Kind of data set: Selectivity ratio of IC50 for recombinant GST-tagged human CLK1 to IC50 for recombinant human N-terminal His6-tagged Dyrk1A catalytic domain.
In data set [14] the target is Cyclin-dependent kinase 5/CDK5 activator 1 (Homo sapiens) (UniProt Q00535+Q15078). Nature of the data set: Inhibition of full length recombinant human GST-tagged CDK5/His-tagged p25 expressed in baculovirus expression system at 5 uM relative to control. The procedure, abridged: as §3
The target of data set [15] is BDNF/NT-3 growth factors receptor (Homo sapiens) (UniProt Q16620). Kind of data set: Inhibition of recombinant human His-tagged NTRK2 expressed in baculovirus expression system at 5 uM relative to control. The method in brief:
as §3

Data set [16] concerns the target Serine/threonine-protein kinase pim-1 (Homo sapiens) (UniProt P11309). Kind of data set: Inhibition of full length recombinant human His-tagged PIM1 expressed in baculovirus expression system at 5 uM relative to control. The method in brief:
as §3

For data set [17], the target named is T5, Serine/threonine-protein kinase haspin (Homo sapiens) (UniProt Q8TF76).
T5 sequence (whole entry): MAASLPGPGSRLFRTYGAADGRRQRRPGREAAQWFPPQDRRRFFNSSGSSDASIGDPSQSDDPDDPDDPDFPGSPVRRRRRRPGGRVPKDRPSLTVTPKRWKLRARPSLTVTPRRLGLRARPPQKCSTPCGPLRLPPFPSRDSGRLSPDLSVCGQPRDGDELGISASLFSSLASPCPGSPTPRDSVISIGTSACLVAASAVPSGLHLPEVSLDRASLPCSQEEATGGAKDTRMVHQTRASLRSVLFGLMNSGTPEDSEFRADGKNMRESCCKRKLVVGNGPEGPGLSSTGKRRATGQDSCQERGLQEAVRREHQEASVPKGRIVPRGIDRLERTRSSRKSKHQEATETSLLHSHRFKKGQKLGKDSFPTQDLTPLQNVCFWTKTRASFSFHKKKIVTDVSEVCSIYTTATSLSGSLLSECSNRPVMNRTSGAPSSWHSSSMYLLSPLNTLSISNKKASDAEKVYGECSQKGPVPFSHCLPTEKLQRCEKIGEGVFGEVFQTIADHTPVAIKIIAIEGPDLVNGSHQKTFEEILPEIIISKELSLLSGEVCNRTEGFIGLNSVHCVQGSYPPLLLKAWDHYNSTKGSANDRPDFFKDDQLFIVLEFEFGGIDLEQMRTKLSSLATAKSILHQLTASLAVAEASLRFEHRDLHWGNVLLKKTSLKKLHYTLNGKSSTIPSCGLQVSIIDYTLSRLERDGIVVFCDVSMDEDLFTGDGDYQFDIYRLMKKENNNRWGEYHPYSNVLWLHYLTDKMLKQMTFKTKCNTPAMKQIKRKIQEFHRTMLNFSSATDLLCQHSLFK
Nature of the data set: Inhibition of recombinant human N-terminal GST-tagged Haspin expressed in baculovirus expression system at 5 uM relative to control. The procedure, abridged:
as §3

Data set [18] has as its target SRSF protein kinase 1 (Homo sapiens) (UniProt Q96SB4). Kind of data set: Inhibition of full length recombinant human His-tagged SRPK1 expressed in baculovirus expression system at 5 uM relative to control. The method in brief:
as §3

The target of data set [19] is Homeodomain-interacting protein kinase 1 (Homo sapiens) (UniProt Q86Z02). Kind of data set: Inhibition of recombinant human GST-tagged HIPK1 expressed in baculovirus expression system at 5 uM relative to control. The method in brief:
as §3

Sequence of Homeodomain-interacting protein kinase 1 (Homo sapiens) (Q86Z02 whole entry, looked up): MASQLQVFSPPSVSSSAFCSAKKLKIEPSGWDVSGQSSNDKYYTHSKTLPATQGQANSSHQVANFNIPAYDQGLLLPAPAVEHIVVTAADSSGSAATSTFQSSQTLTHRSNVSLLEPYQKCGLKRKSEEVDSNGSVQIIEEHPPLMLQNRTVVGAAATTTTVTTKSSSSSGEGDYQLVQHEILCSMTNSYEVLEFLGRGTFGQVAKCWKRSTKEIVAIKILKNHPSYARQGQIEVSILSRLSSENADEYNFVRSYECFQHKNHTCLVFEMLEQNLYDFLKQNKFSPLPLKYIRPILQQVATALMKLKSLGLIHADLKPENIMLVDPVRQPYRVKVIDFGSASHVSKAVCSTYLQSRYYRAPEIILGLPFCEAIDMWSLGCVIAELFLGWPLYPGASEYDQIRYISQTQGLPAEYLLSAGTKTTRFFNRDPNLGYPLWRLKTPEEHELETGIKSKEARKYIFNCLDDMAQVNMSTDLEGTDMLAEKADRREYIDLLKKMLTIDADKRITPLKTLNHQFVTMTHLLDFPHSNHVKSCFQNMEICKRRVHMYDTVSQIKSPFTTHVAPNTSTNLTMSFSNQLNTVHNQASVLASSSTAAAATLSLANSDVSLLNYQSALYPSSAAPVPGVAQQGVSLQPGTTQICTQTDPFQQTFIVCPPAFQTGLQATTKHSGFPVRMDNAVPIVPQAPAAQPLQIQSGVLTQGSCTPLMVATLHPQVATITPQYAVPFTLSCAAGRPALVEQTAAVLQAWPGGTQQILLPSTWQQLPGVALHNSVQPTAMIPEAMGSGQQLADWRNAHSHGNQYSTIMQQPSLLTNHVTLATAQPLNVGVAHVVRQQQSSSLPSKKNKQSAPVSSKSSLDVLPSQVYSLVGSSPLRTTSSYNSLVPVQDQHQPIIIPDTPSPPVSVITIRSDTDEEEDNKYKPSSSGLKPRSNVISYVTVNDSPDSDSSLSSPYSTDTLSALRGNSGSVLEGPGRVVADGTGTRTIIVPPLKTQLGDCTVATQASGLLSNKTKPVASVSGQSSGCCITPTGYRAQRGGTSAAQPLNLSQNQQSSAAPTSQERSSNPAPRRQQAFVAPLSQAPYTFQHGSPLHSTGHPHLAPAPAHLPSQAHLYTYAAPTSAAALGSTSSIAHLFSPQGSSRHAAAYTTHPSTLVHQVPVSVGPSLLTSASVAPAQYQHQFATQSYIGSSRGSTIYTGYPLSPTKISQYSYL
Sequence of Cyclin-dependent kinase 5/CDK5 activator 1 (Homo sapiens) (Q00535 whole entry): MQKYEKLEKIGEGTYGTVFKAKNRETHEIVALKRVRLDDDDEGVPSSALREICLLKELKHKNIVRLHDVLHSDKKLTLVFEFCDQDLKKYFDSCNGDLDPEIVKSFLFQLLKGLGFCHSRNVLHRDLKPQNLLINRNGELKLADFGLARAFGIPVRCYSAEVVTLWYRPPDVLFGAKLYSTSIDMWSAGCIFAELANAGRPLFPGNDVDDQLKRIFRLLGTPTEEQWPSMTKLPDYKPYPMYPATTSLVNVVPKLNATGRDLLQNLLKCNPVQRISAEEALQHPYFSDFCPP
Sequence of Cyclin-dependent kinase 5/CDK5 activator 1 (Homo sapiens) (Q15078 99-307 partner limits assumed): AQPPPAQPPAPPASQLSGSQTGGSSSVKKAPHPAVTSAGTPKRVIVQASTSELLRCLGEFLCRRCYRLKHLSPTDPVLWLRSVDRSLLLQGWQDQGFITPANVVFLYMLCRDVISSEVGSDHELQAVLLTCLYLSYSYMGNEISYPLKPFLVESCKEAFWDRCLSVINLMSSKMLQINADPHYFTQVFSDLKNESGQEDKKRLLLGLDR
Sequence of BDNF/NT-3 growth factors receptor (Homo sapiens) (Q16620 32-822 limits assumed): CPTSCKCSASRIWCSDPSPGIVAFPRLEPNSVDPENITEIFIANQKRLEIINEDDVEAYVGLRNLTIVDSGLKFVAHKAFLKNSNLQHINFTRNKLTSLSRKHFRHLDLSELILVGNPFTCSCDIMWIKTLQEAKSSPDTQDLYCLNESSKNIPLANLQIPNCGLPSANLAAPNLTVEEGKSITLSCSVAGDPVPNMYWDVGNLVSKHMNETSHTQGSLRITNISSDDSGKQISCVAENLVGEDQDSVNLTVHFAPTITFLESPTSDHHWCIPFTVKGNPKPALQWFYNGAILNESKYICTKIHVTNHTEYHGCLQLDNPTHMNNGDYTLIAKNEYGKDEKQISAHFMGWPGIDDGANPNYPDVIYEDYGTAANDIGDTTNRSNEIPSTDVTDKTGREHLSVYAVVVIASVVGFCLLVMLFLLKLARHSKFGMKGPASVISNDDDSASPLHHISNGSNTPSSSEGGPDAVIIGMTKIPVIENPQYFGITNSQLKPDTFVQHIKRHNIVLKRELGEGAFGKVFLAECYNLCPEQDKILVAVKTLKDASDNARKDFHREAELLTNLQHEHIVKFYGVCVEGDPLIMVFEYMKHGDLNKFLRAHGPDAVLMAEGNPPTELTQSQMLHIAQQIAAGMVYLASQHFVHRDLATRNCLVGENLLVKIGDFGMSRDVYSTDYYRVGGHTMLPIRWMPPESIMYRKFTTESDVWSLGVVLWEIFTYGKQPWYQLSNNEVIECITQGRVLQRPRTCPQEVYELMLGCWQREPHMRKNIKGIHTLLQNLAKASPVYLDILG
Sequence of SRSF protein kinase 1 (Homo sapiens) (Q96SB4 whole entry): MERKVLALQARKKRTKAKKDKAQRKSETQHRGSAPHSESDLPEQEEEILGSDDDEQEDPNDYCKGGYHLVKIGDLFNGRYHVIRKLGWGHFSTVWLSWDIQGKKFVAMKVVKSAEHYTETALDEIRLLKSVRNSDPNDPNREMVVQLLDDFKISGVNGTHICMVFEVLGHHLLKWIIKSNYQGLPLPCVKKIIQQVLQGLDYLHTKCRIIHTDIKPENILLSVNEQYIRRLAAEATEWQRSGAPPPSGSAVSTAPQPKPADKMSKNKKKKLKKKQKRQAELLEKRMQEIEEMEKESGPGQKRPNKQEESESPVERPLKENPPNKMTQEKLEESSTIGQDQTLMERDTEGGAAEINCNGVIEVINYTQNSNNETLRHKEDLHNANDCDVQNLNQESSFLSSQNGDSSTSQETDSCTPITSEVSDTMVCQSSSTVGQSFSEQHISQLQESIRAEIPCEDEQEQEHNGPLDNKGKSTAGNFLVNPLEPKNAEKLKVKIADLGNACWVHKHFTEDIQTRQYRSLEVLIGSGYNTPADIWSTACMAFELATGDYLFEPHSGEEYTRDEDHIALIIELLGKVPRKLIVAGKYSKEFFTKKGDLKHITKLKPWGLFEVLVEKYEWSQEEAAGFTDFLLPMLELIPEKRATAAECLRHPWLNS

With `COc1ccc2nc(NC(=O)Oc3ccccc3)sc2c1`, the inhibition in [1] was found to be 0%.
Same read-out and setting: the result for `COc1ccc2nc(NC(=O)Nc3ccc(C(=O)N4CCN(C)CC4)cc3)sc2c1` reads 0%.
Consider `O=C(Nc1ccc(C(=O)NCc2ccccc2)cc1)Nc1nc2ccc(O)cc2s1`, for which the inhibition in data set [1] turned out to be 69%. For the same molecule, the pIC50 was 6.89 in data set [2] and 7.20 in [4]. Besides, the half-life at 0.3 µM in data set [3] was determined as 33 min.
`O=C(Nc1ccccc1)Nc1nc2ccc(O)cc2s1`: in data set [1], the inhibition came out at 43.6%. The pIC50 in data set [2] was 6.15; in [4], 6.79.
As for `O=C(Cc1cccc(O)c1)Nc1nc2ccc(O)cc2s1`, in data set [1], the inhibition was 0%.
Still for that read-out and setting: the result for `COc1ccc2nc(NC(=O)NCCN3CCOCC3)sc2c1` reads 0%; that for `O=C(Nc1ccccc1)Nc1nnc(-c2ccncc2)s1`, 12%.
Consider `O=C(Nc1cccc(O)c1)Nc1nc2ccc(O)cc2s1`, for which the inhibition in data set [1] is 54.6%. Further, the negative logarithm of the IC50 (pIC50) in [2] was 6.43; in data set [4], 6.87.
For `COc1ccc2nc(NC(=O)Nc3ccc(C(=O)O)cc3)sc2c1`, the inhibition in data set [1] stood at 0%.
On the same count and under the same terms, next, `COc1ccc2nc(NC(=O)NCCCN3CCN(C)CC3)sc2c1`: 0%.
As for `CN1CCN(C(=O)c2ccc(NC(=O)Nc3nc4ccc(O)cc4s3)cc2)CC1`, the inhibition in [5] amounted to 9%; in [7], 72%; in data set [8], 85%; in data set [9], 45%; in data set [10] it was 39%; in [1], 21%. Besides, the inhibition in [14] worked out at 2%; in data set [15] it was 13%; in data set [16], 29%; in data set [17] it was 1%; in data set [18], 5%; in [19], 50%. In addition, the results for the pIC50 in [6], in data set [2] and in data set [4] were 6.14, 5.82 and 7.02, respectively. Besides, the Ratio IC50 is 16 in the data set filed under Homo sapiens [11] and above 7 in the data set listed under Homo sapiens [13]. The Stability in data set [12] worked out at 88%. The half-life at 0.3 µM in data set [3] was above 60 min.
`COc1ccc2nc(NC(=O)Nc3ccccc3)sc2c1`: the inhibition in [1] was found to be 0%.
As to `COc1ccc2nc(NC(=O)Nc3ccc(C(=O)NCc4ccccc4)cc3)sc2c1`, in data set [1], the inhibition stood at 0%.
Same read-out and setting: next, `COc1cccc(CC(=O)Nc2nc3ccc(OC)cc3s2)c1`: 25%.
With `C[C@]12CC[C@H]3[C@@H](CCC4=CC(=O)CC[C@@]43C)[C@@H]1CC[C@@H]2O` [TESTOSTERONE], the half-life at 0.3 µM in [3] worked out at 9.6 min.
For the molecule `O=C(Nc1nc2ccc(O)cc2s1)Oc1ccccc1`, the inhibition in [1] turned out to be 0%.
